Common to all, as to type: functional
What all share (conditions): 144 h

The test system of assay [1] is Botrytis cinerea. The assay can be described thus: Antifungal activity against Botryotinia fuckeliana assessed as radial growth inhibition at 200 ug/mL measured after 6 days. In a few lines: (§1)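 Radial growth inhibition of B. cinerea on glucose-malt-peptone agar (61 g/L, pH 6.5-7.0) in 9 cm dishes. Compound in acetone added to the medium at final 50-200 μg/mL, with equal acetone in the controls. A 5 mm mycelial disc from an actively growing culture was placed centrally. Growth was followed for 6 days; % inhibition from mean colony diameter versus untreated control. Triplicate, repeated at least three times.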

Assay [2] concerns Botrytis cinerea. The assay can be described thus: Antifungal activity against Botryotinia fuckeliana assessed as radial growth inhibition at 50 ug/mL measured after 6 days. In a few lines: as §1
Assay [3] relates to Botrytis cinerea. The assay can be described thus: Antifungal activity against Botryotinia fuckeliana assessed as radial growth inhibition at 100 ug/mL measured after 6 days. In a few lines:
as §1

Each structure is given as a SMILES string.

For orientation: inhibition means how much of the control response was suppressed. As for `O=C(NN1Cc2ccccc2C1)c1ccccc1F`, the inhibition at 200 µg/mL in the assay with Botrytis cinerea [1] was found to be 91%. Further, the inhibition at 50 µg/mL in the assay with Botrytis cinerea [2] was 42%. The inhibition at 100 µg/mL in the assay with Botrytis cinerea [3] came out at 50%.

Turning to `O=C(NN(Cc1ccccc1)Cc1ccccc1)c1ccccc1Cl`, the inhibition at 200 µg/mL with Botrytis cinerea [1] turned out to be 86%. For the same molecule, the inhibition at 50 µg/mL with Botrytis cinerea [2] was 31%. In the assay on Botrytis cinerea [3], the inhibition at 100 µg/mL worked out at 42%.

In the case of `CN(C)NC(=O)c1ccccc1I`, in the assay with Botrytis cinerea [1], the inhibition at 200 µg/mL stood at 33%. In addition, the inhibition at 50 µg/mL with Botrytis cinerea [2] amounted to 19%. Besides, in the assay on Botrytis cinerea [3], the inhibition at 100 µg/mL stood at 28%.

With `CN(C)NC(=O)c1ccccc1F`, the inhibition at 200 µg/mL in the assay on Botrytis cinerea [1] was determined as 32%. Also, in the assay with Botrytis cinerea [2], the inhibition at 50 µg/mL turned out to be 12%. Moreover, the inhibition at 100 µg/mL in the assay with Botrytis cinerea [3] was 22%.

In the case of `CN(C)NC(=O)c1ccccc1Cl`, the inhibition at 200 µg/mL in the assay on Botrytis cinerea [1] was 33%. For the same molecule, the inhibition at 50 µg/mL in the assay on Botrytis cinerea [2] worked out at 0%. The inhibition at 100 µg/mL in the assay on Botrytis cinerea [3] stood at 0%.

Take `O=C(NN(Cc1ccccc1)Cc1ccccc1)c1ccccc1I`: the inhibition at 200 µg/mL in the assay on Botrytis cinerea [1] worked out at 82%. Also, the inhibition at 50 µg/mL in the assay with Botrytis cinerea [2] came out at 27%. The inhibition at 100 µg/mL with Botrytis cinerea [3] was 50%.

With `Cc1ccccc1C(=O)NN(Cc1ccccc1)Cc1ccccc1`, in the assay on Botrytis cinerea [1], the inhibition at 200 µg/mL is 88%. Besides, the inhibition at 50 µg/mL in the assay with Botrytis cinerea [2] was 48%. Further, in the assay with Botrytis cinerea [3], the inhibition at 100 µg/mL stood at 55%.

As for `O=C(NN1CCCCC1)c1ccccc1F`, the inhibition at 200 µg/mL in the assay on Botrytis cinerea [1] was determined as 51%. Also, the inhibition at 50 µg/mL in the assay with Botrytis cinerea [2] came to 46%. The inhibition at 100 µg/mL with Botrytis cinerea [3] was found to be 51%.

Regarding `O=C(NN1CCCCC1)c1ccccc1Cl`, the inhibition at 200 µg/mL in the assay on Botrytis cinerea [1] was determined as 57%. In addition, the inhibition at 50 µg/mL in the assay with Botrytis cinerea [2] was 36%. The inhibition at 100 µg/mL with Botrytis cinerea [3] was found to be 40%.

With `O=C(NN1CCCCC1)c1ccccc1I`, the inhibition at 200 µg/mL with Botrytis cinerea [1] came out at 46%. Moreover, the inhibition at 50 µg/mL in the assay on Botrytis cinerea [2] was found to be 33%. Further, in the assay on Botrytis cinerea [3], the inhibition at 100 µg/mL is 42%.

In the case of `COc1ccccc1C(=O)NN1CCCCC1`, the inhibition at 200 µg/mL with Botrytis cinerea [1] amounted to 51%. Besides, the inhibition at 50 µg/mL in the assay on Botrytis cinerea [2] is 38%. Also, the inhibition at 100 µg/mL with Botrytis cinerea [3] turned out to be 47%.

With `O=C(NN(Cc1ccccc1)Cc1ccccc1)c1ccccc1` [N',N'-DIBENZYLBENZOHYDRAZIDE], in the assay with Botrytis cinerea [1], the inhibition at 200 µg/mL came out at 44%. In addition, in the assay on Botrytis cinerea [2], the inhibition at 50 µg/mL was 10%. For the same molecule, the inhibition at 100 µg/mL in the assay on Botrytis cinerea [3] worked out at 42%.

For the molecule `CN(C)NC(=O)c1ccccc1` [N',N'-DIMETHYLBENZOHYDRAZIDE], in the assay on Botrytis cinerea [1], the inhibition at 200 µg/mL was found to be 51%. Moreover, the inhibition at 50 µg/mL in the assay on Botrytis cinerea [2] was found to be 24%. In addition, in the assay on Botrytis cinerea [3], the inhibition at 100 µg/mL stood at 45%.

As for `O=C(NN1CCCCC1)c1ccccc1` [N-PIPERIDINOBENZAMIDE], the inhibition at 200 µg/mL in the assay on Botrytis cinerea [1] amounted to 45%. The inhibition at 50 µg/mL with Botrytis cinerea [2] was 37%. Also, in the assay on Botrytis cinerea [3], the inhibition at 100 µg/mL stood at 43%.

Source of the values: ChEMBL document CHEMBL3044531, “Quantitative structure-antifungal activity relationships of some benzohydrazides against Botrytis cinerea” (2007).
